The sample as a whole holds a higher share of hits than the screen did.
CHOP inh: blocks CHOP induction under ER stress; inhibition, % at 10 µM; AID 2732; 220,000 tested, 3.8% active; CHO-K1 CHOP-promoter luciferase, tunicamycin-induced, 15-18 h;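 active = compounds that reduced the stress-induced luciferase reporter signal by more than about 70% of percent inhibition, limit read from the data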;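 note: 0% = tunicamycin plus vehicle and 100% = wells without tunicamycin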
Jurkat NFkB inh: inhibitors of the PMA/ionomycin-induced NF-kB reporter in Jurkat cells; PMA/ionomycin-induced NF-kB luciferase reporter, luminescence; inhibition, % at 4 µM; 330,000 tested, 0.53% active; AID 435003; in the data active = inhibition above about 50%
UPR XBP1 act: adaptive UPR (XBP1) activation | CHO-XBP1 luciferase reporter, IRE1-XBP1 UPR activation, luminescence; percent of tunicamycin response, DMSO as zero | activation, % at 20 µM | 330,000 tested, 0.33% active;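 active = versus positive control, 20 µM dose yields 30% or more activation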;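 note: 100% = tunicamycin at 10 µg/mL and 0% = DMSO only wells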
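Test system: CHO-XBP1 luciferase reporter cells | Buffer or medium: Serum-containing F12 medium, 10% FBS | Schedule: 6 h compound exposure at 37 °C, 5% CO2 | Detection: Steady-Glo luciferase glow luminescence, 10 min after reagent addition | Read-out basis: Activation, % of tunicamycin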
UPR CHOP act: apoptotic UPR (CHOP) activation; 330,000 tested, 0.34% active; AID 449763; activation, % at 10 µM; CHO-CHOP luciferase reporter, luminescence; percent of tunicamycin response over DMSO baseline;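 active = at 10 µM dose, activation of 40% or more, normalized to positive control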;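 note: 100% = tunicamycin at 10 µg/mL and 0% = DMSO alone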
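Test system: CHO CHOP reporter cells. Input: 500 CHO-CHOP cells per well. Medium: F12 with 10% FBS. Technique: luciferase luminescence. Measure: percent activation relative to tunicamycin control. Dosing: 10 µM compound, 0.5% DMSO. Timing: 16-18 h cell attachment, then 6 h compound exposure, 37 °C.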
697 NFkB inh: lowers PMA/ionomycin-induced NF-kB signal in 697 B cells. 697 B-cell NF-kB luciferase reporter, 16 h. inhibition, % at 4 µM. 330,000 tested, 0.33% active. AID 435022; in the data active = inhibition above about 35%
* = called active by the depositor; · = not tested or not shown; ! = a repeat was not active.

SMILES	CHOP inh	Jurkat NFkB inh	UPR XBP1 act	UPR CHOP act	697 NFkB inh
CC1CCCCN1C(=O)c1cc2nc(-c3ccccc3)cc(-c3ccccc3)n2n1 (stereo not given)	82*	-7	6	8	7
Nc1nnc(SCC(=O)NN2C(=O)NC3(CCCCC3)C2=O)s1	7	6	-2	1	0
CCc1ccc(N(CC)C(=O)c2ccc3c(Cl)c4c(nc3c2)CCC4)cc1	87*	-5	-1	1	1
CCCOc1cccc(-c2cc(C(=O)N/N=C/c3cccnc3)c3ccccc3n2)c1	·	-14	-1	3	-19
CCOC(=O)N1CCN(C(=S)Nc2cc(OC)c(OC)cc2C(=O)OC)CC1	11	-7	0	-1	-3
COc1ccc(NC(=O)Nc2cccc([N+](=O)[O-])c2)cc1Cl	33	-18	8	5	-5
COC(=O)c1sccc1NC(=O)Nc1ccccc1Cl	·	-2	2	0	-26
CN(C)c1ccnc2c[cH-]cc12.[Fe].c1ccc(-[c-]2[c-](-c3ccccc3)[c-](-c3ccccc3)[c-](-c3ccccc3)[c-]2-c2ccccc2)cc1 (stereo not given)	88*!	17	3	11	8
COc1ccc(/C=N/Nc2ccc(C(F)(F)F)cc2[N+](=O)[O-])cc1O	76*	-12	0	0	-14
Cc1ccc(NC(=O)CN2CCCCCC2)c(Br)c1	75*	·	·	·	·
Cc1cccc(NS(=O)(=O)c2cc(C(=O)N3CCOCC3)ccc2Cl)c1	-7	7	2	-1	16
CC(C)CC(=O)Nc1ccc(F)c(Cl)c1	90*	0	0	1	8
Cc1ccc(S(=O)(=O)/N=C2\C=C(Nc3cccc(C(=O)O)c3)C(=O)c3ccccc32)cc1	·	-5	-1	0	-61
CC(C)(C)NC(=O)COc1coc(CN2CCN(C(=O)c3ccco3)CC2)cc1=O	·	15	-4	0	16
CCN=C1SC(CC(=O)Nc2ccc(C(F)(F)F)cc2)C(=O)N1CC (stereo not given)	82*	1	-2	-1	22
COc1ccccc1C(=O)Nc1ccc2nc3n(c(=O)c2c1)CCCC3	·	-51	-2	0	-6
COc1ccc(NC(=O)Nc2ccc(C(=O)N3CCOCC3)cc2)c(OC)c1	16	16	3	-1	10
CCS(=O)(=O)N1CCC(NC(=O)C(Cc2cccc(OC)c2OC)NC(C)=O)CC1 (stereo not given)	·	4	-2	0	-23
CCn1c(C)cc(/C=C2\SC(=O)N(CC(=O)Nc3ccc(C)c(C)c3)C2=O)c1C	93*	10	0	2	11
COc1cc2cc(CCOC(=O)c3ccc(C#N)cc3)oc(=O)c2cc1OC	·	9	2	1	5
CCOC(=O)c1c(NC(=O)CSc2c[nH]c3ccccc23)sc2c1CCCC2	76*	38	-2	3	-24
CS/C(=N\S(=O)(=O)c1ccc(Cl)cc1)c1ccccc1	77*	-1	0	-1	1
O=S(=O)(c1cccc(Cl)c1)N1CCSc2ccccc21	·	-2	0	-1	8
COC(=O)c1ccc2c(c1)N(C)S(=O)(=O)c1cnc(SCC(=O)C(C)(C)C)nc1-2	-29	-6	3	2	19
Cc1cc(C)c2c(=O)n(CC(=O)N3CCC(Cc4ccccc4)CC3)sc2n1	107*	11	-3	41*	-3
SMILES	CHOP inh	Jurkat NFkB inh	UPR XBP1 act	UPR CHOP act	697 NFkB inh
C=CCc1cccc(C=Nc2cc(Br)ccc2O)c1O	98*	25	4	3	5
COC(=O)C[C@H](NC(=O)Cn1cnc2c(NCc3ccccc3)ncnc21)C(=O)OC	·	·	4	4	5
C=CCNc1nc(N)c(C(=C(C#N)C#N)c2ccc(Br)cc2)s1	81*	-4	-2	0	-9
Cc1onc(-c2ccccc2Cl)c1C(=O)N(Cc1ccccc1)C(C)C	·	-14	0	-1	1
CCOC(=O)Cc1csc(NC(=O)CSc2nnc(-c3ccc(C)cc3)o2)n1	78*	1	-2	-3	-5
Cc1ccc(Nc2nc(-c3cccnc3)nc3ccccc23)cc1	8	41	-1	2	-65
c1ccc(Nc2ncnc3[nH]ncc23)cc1	16	-5	-2	-1	19
O=C1c2cccc3cccc(c23)C(=O)N1c1ccc2ncccc2c1	89*	9	0	-2	-17
Cc1cc2c(cc1C)CSC(c1ccc(O)cc1)SC2	90*	8	-1	-1	28
Cc1ccn2cc(-c3cccc(NC(=O)C(C)C)c3)nc2c1	-7	-25	2	5	-32
CCOc1ccc(OCCOC(=O)CN2C(=O)NC3(CCCC3)C2=O)cc1	·	4	0	2	13
Cc1cccc(NC(=O)CCc2nnc3ccc(N4CCC(C)CC4)nn23)n1	·	1	0	5	-12
COc1cc(/C=C(/C#N)c2nc3ccccc3[nH]2)ccc1Oc1ncccc1[N+](=O)[O-]	92*	3	21	11	10
CC(=O)Nc1sc2c(c1CN1CCN(c3ccc(F)cc3)CC1)CCCC2	79*	23	-2	5	12
COc1ccc(S(=O)(=O)Nc2c(C(=O)O)[nH]c3ccc(OC)cc23)cc1	·	5	1	2	8
CS(=O)(=O)Nc1cc2c3c(c1)CCC(=O)N3CCC2	·	8	4	1	-21
COc1ccc(Nc2ncnc3sccc23)cc1OC	·	-29	0	-1	-6
CCOc1ccccc1N1CCN(C2=C(NS(=O)(=O)c3cccs3)C(=O)c3ccccc3C2=O)CC1	71*	7	-3	2	-1
O=C(c1cccs1)n1nc(-c2ccccc2)nc1NCc1ccc(F)cc1	26	-5	-2	2	9
CCOC(=O)Cn1nc(-c2ccc(C)cc2)c2ccccc2c1=O	43	5	0	2	9
CCOC(=O)C(CCCCOc1cccc(CC)c1)C(=O)OCC	71*	1	-2	4	-3
N#C/C(=C\c1cn(Cc2ccccc2)c2ccccc12)C(=O)NCc1ccco1	56	-4	-1	2	-4
C/C(=N/NC(=O)CNC(=O)c1cccs1)c1ccco1	3	1	-4	0	4
CCOC(=O)c1ccc(Nc2nc(-c3cccnc3)nc3ccccc23)cc1	93*	9	20	9	12
Cc1ccc(Cn2ccc(=O)c(OCc3ccccc3)c2C)cc1	-10	-36	3	-1	-34
O=C(CCSc1ccccc1)NC(=O)COC(=O)C1CCCCC1	70*	-2	-1	0	8
Cc1ccc2[nH]c(=O)c(-c3nc4cc(C)ccn4c3NCc3ccco3)cc2c1	93*	-112	-1	3	-121
CCc1ccc2[nH]c(=O)c(C(c3nnnn3CC3CCCO3)N3CCCc4ccccc43)cc2c1 (stereo not given)	84*	16	2	3	11
